From ChEMBL document CHEMBL3994613, “Diaryltriazenes as antibacterial agents against methicillin resistant Staphylococcus aureus (MRSA) and Mycobacterium smegmatis” (Eur J Med Chem, 2017)
≈ marks a conversion by molar mass, not a printed value.

Experiments:
[1] = Stability in PBS buffer at pH 7.4 by TLC method; type: physicochemical
[2] = Stability in PBS buffer at pH 7.4 NMR method; type: physicochemical
[3] = test system: Mycolicibacterium smegmatis; assay: Antimycobacterial activity against Mycobacterium smegmatis MC2 155 after 94 to 98 hrs by microdilution method; type: functional; details: str. MC2 155
In short: (§1)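 Microdilution in TSB broth. Inoculum from colonies grown 96 h on TSA, final 1×10^5 CFU/mL, aerobic 94–98 h at 37 °C, growth read on a plate reader, at least duplicate.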

[4] = test system: Mycolicibacterium smegmatis; assay: Bactericidal activity against Mycobacterium smegmatis MC2 155 after 96 hrs by microdilution method; type: functional; details: str. MC2 155, 96 h; in short: as §1
Staphylococcus aureus [5] = assay: Antibacterial activity against methicillin-resistant Staphylococcus aureus USA300 after 18 to 20 hrs by microdilution method; type: functional
In short: (§2)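 EUCAST broth microdilution in LB broth. Inoculum prepared by direct colony suspension from 20–24 h LB agar (E. coli DH10β) or 5% sheep blood BHI agar (MRSA USA300) growth. Final inoculum 2×10^4 CFU/mL, 18–20 h aerobic at 37 °C, growth read on a plate reader, at least duplicate.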

Staphylococcus aureus [6] = assay: Bactericidal activity against methicillin-resistant Staphylococcus aureus USA300 after 18 to 20 hrs by microdilution method; type: functional; in short: as §2
Escherichia coli [7] = assay: Antibacterial activity against Escherichia coli DH10beta harboring pHuLUC3 after 18 to 20 hrs by microdilution method; type: functional; in short: as §2
Escherichia coli [8] = assay: Bactericidal activity against Escherichia coli DH10beta harboring pHuLUC3 after 18 to 20 hrs by microdilution method; type: functional; in short: as §2
Saccharomyces cerevisiae = assay: Antibacterial activity against Saccharomyces cerevisiae after 18 to 20 hrs by microdilution method
In short: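 Microdilution in YEP broth against wild-type yeast grown on YEP agar. Final inoculum 1×10^5 CFU/mL. Read after 18–20 h aerobic incubation at 30 °C on plate reader, at least one duplicate.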

Staphylococcus aureus [9] = assay: Induction of membrane integrity impairment in Staphylococcus aureus USA300 assessed as cells with intact membrane at 8 ug/ml measured after 30 mins by Baclight assay relative to control; type: functional
In short: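 LIVE/DEAD BacLight fluorescence assay. Live cells in 0.85% NaCl at OD600 0.2 were exposed to compound in DMSO for 30 min at 37 °C. Dye was then added and incubated 15 min in the dark at room temperature. Fluorescence read at ex 485 nm, em 530/630 nm. Intact membrane % came from a live/dead (isopropanol-killed) standard curve, at least triplicate, mean±SD.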

Staphylococcus aureus [10] = assay: Antibacterial activity against methicillin-resistant Staphylococcus aureus 1653 after 18 to 20 hrs by broth microdilution method; type: functional
In short: (§3)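 EUCAST broth microdilution in LB broth. Inoculum from 20–24 h colonies on 5% sheep blood BHI agar, final 3×10^4 CFU/mL, 18–20 h aerobic at 37 °C, plate reader, at least duplicate.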

Staphylococcus aureus [11] = assay: Bactericidal activity against methicillin-resistant Staphylococcus aureus 1653 after 18 to 20 hrs by broth microdilution method; type: functional; in short: as §3
Streptococcus pneumoniae [12] = assay: Antibacterial activity against Streptococcus pneumoniae R6 after 18 to 20 hrs by broth microdilution method; type: functional
In short: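 Broth microdilution per EUCAST in BHI broth. Inoculum from colonies on BHI agar with 5% sheep blood, final 5×10^4 CFU/mL. Read after 18–20 h anaerobic incubation at 37 °C.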

Streptococcus pneumoniae [13] = assay: Bactericidal activity against Streptococcus pneumoniae R6 after 18 to 20 hrs by broth microdilution method; type: functional
Bacillus subtilis [14] = assay: Antibacterial activity against Bacillus subtilis ATCC 6051 after 18 to 20 hrs by broth microdilution method; type: functional
In short: (§4)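 Broth microdilution per EUCAST in LB broth. Inoculum from 20–24 h colonies by CLSI direct colony suspension (LB agar for E. coli), final 2×10^4 CFU/mL. Read after 18–20 h aerobic incubation at 37 °C on plate reader, at least one duplicate.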

Bacillus subtilis [15] = assay: Bactericidal activity against Bacillus subtilis ATCC 6051 after 18 to 20 hrs by broth microdilution method; type: functional
Enterococcus faecalis [16] = assay: Antibacterial activity against vancomycin resistant Enterococcus faecalis 501 after 18 to 20 hrs by broth microdilution method; type: functional
In short: (§5)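 EUCAST microdilution in BHI broth. Inoculum from 20–24 h colonies on 5% sheep blood BHI agar, final 3×10^4 CFU/mL, 18–20 h aerobic at 37 °C, plate reader, at least duplicate.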

Enterococcus faecalis [17] = assay: Bactericidal activity against vancomycin resistant Enterococcus faecalis 501 after 18 to 20 hrs by broth microdilution method; type: functional; in short: as §5
Pseudomonas aeruginosa [18] = assay: Antibacterial activity against Pseudomonas aeruginosa PA0001 after 18 to 20 hrs by broth microdilution method; type: functional
In short: (§6)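 EUCAST broth microdilution in LB broth. Inoculum from 20–24 h LB agar colonies (CLSI direct colony suspension), final 3×10^4 CFU/mL. Aerobic incubation 18–20 h at 37 °C, plate-reader read-out, at least one duplicate.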

Pseudomonas aeruginosa [19] = assay: Antibacterial activity against Pseudomonas aeruginosa ATCC 27853 after 18 to 20 hrs by broth microdilution method; type: functional; in short: as §6
Klebsiella pneumoniae [20] = assay: Antibacterial activity against Klebsiella pneumoniae ATCC 13882 after 18 to 20 hrs by broth microdilution method; type: functional
In short: (§7)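 Broth microdilution per EUCAST in TSB broth. Inoculum prepared by CLSI direct colony suspension from 20–24 h TSA colonies, final 3×10^4 CFU/mL. Aerobic incubation for 18–20 h at 37 °C, growth read on plate reader, at least one duplicate.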

Klebsiella pneumoniae [21] = assay: Antibacterial activity against Klebsiella pneumoniae ATCC 700603 after 18 to 20 hrs by broth microdilution method; type: functional; in short: as §7
Acinetobacter baumannii [22] = assay: Antibacterial activity against Acinetobacter baumannii ATCC 19606 after 18 to 20 hrs by broth microdilution method; type: functional; details: ATCC 19606 = CIP 70.34 = JCM 6841; in short: as §7
Acinetobacter baumannii [23] = assay: Antibacterial activity against Acinetobacter baumannii ATCC BAA-1605 after 18 to 20 hrs by broth microdilution method; type: functional; in short: as §7
[24] = Solubility of the compound in water; type: physicochemical; details: buffer
[25] = Stability of the compound in water; type: physicochemical; details: buffer
[26] = Stability of the compound in organic solvent; type: physicochemical
[27] = Stability of the compound in solid state; type: physicochemical
Escherichia coli [28] = assay: Antibacterial activity against Escherichia coli D22 after 18 to 20 hrs by microdilution method; type: functional; in short: as §4
Escherichia coli [29] = assay: Bactericidal activity against Escherichia coli D22 after 18 to 20 hrs by microdilution method; type: functional
Escherichia coli [30] = assay: Antibacterial activity against N43 CGSC 5583 knock out Escherichia coli after 18 to 20 hrs by microdilution method; type: functional; in short: as §4
[31] = Stability in pH 7.4 DMSOd6/PBS buffer assessed as glutathione reactivity incubated for 24 hrs by 1H NMR spectroscopic method; type: physicochemical; details: pH 7.4, 24 h
In short: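 Equimolar reduced glutathione and compound were incubated at room temperature in DMSO-d6/phosphate buffer pH 7.4 (1:1, v/v). The mixture was monitored by NMR.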

For O=[N+]([O-])c1ccc(/N=N/Nc2ccc([N+](=O)[O-])cc2C(F)(F)F)c(C(F)(F)F)c1, the Stability [1] was “Stable” and the Stability [2] was “Stable”.
In the case of O=C(CCl)N(/N=N/c1ccc([N+](=O)[O-])cc1C(F)(F)F)c1ccc([N+](=O)[O-])cc1C(F)(F)F, the MIC [3] is reported as 32 µg/mL (≈ 64 µM), the MBC [4] is reported as greater than 128 µg/mL and the MIC (Staphylococcus aureus [5]) is reported as 2 µg/mL (≈ 4 µM). For the same molecule, the MBC (Staphylococcus aureus [6]) was 2 µg/mL (≈ 4 µM), the MIC (Escherichia coli [7]) was 128 µg/mL (≈ 256 µM) and the MBC (Escherichia coli [8]) was greater than 128 µg/mL. It also gave an MIC (Saccharomyces cerevisiae) greater than 128 µg/mL, an Activity (Staphylococcus aureus [9]) of 100% and an MIC (Staphylococcus aureus [10]) of 0.03 µg/mL (≈ 0.06 µM). It also gave an MBC (Staphylococcus aureus [11]) of 0.5 µg/mL (≈ 1 µM), an MIC (Streptococcus pneumoniae [12]) of 0.0312 µg/mL (≈ 0.0625 µM) and an MBC (Streptococcus pneumoniae [13]) of 0.125 µg/mL (≈ 0.25 µM). For the same molecule, the MIC (Bacillus subtilis [14]) was 0.0312 µg/mL (≈ 0.0625 µM), the MBC (Bacillus subtilis [15]) was 4 µg/mL (≈ 8 µM) and the MIC (Enterococcus faecalis [16]) was 1 µg/mL (≈ 2 µM). For the same molecule, the MBC (Enterococcus faecalis [17]) was greater than 128 µg/mL, the MIC (Pseudomonas aeruginosa [18]) was greater than 128 µg/mL and the MIC (Pseudomonas aeruginosa [19]) was greater than 128 µg/mL. It also gave an MIC (Klebsiella pneumoniae [20]) greater than 128 µg/mL, an MIC (Klebsiella pneumoniae [21]) greater than 128 µg/mL and an MIC (Acinetobacter baumannii [22]) greater than 128 µg/mL. The MIC (Acinetobacter baumannii [23]) was greater than 128 µg/mL, the solubility [24] was “Soluble” and the Stability [25] was “Stable”. The Stability [26] was “Stable”, the Stability [27] was “Stable” and the MIC (Escherichia coli [28]) was 0.5 µg/mL (≈ 1 µM). The MBC (Escherichia coli [29]) was 16 µg/mL (≈ 32 µM) and the MIC (Escherichia coli [30]) was greater than 128 µg/mL.
For O=[N+]([O-])c1ccc(/N=N/[N-]c2ccc([N+](=O)[O-])cc2C(F)(F)F)c(C(F)(F)F)c1.[K+], the solubility [24] was “Soluble”, the Stability [25] was “Stable” and the Stability [26] was “Stable”. For the same molecule, the Stability [27] was “Stable”, the Stability [31] was “Stable” and the Stability [1] was “Stable”. For the same molecule, the Stability [2] was “Stable”.
